Experimental data pooled from the literature.
Protocols differ between the studies behind these lines.
Cell line: MDA-MB-468
Effect on: cell growth or viability

O=S(=O)(NN=Cc1cn(CCN2CCOCC2)c2ccccc12)c1ccccc1
IC50 (MTT; 48 h): 47 µM

CCN1CCN(Cc2ccc(Nc3ncc(F)c(-c4cc(F)c5nc(C)n(C(C)C)c5c4)n3)nc2)CC1
IC50 (CCK-8): 0.711 µM

COc1cccc2c1C(=O)c1c(O)c3c(c(O)c1C2=O)C[C@@](O)(C(=O)CO)C[C@@H]3O[C@H]1C[C@H](N)[C@H](O)[C@H](C)O1
IC50 (MTT; 48 h): 0.08 µM

O=C(CSc1nc2ccc(N=Cc3ccc(Sc4nnnn4-c4ccccc4)o3)cc2s1)N1CCOCC1
IC50 (MTT; 48 h): 26.9 µM

COc1ccccc1N=Nc1c(O)ccc2ccccc12
IC50 (MTT): 21 µM

COc1ccc(S(=O)(=O)NN=Cc2cn(CCN3CCOCC3)c3ccccc23)cc1
IC50 (MTT; 48 h): 43.3 µM

N=C(N)c1ccc(-c2ccc(-c3ccccc3)o2)cc1
IC50 (MTT): 0.66 µM

O=[N+]([O-])c1ccc(S(=O)(=O)NN=Cc2cn(CCN3CCOCC3)c3ccccc23)cc1
IC50 (MTT; 48 h): 37.1 µM

Cc1ccccc1Sc1cc2ccccc2c2ccccc12
IC50 (MTT): 29 µM

COc1ccc(/C=C/C(=O)c2cc(Br)ccc(=O)c2O)cc1
IC50 (MTT; 48 h): 6.3 µM

O=C(/C=C/c1ccccc1)c1ccccc1
IC50 (resazurin; 72 h): > 50 µM

CC1=CC(=C(c2ccc(N)c(C)c2)c2ccc(N)c(C)c2)C=CC1=N
IC50 (MTT): 3.1 µM

COc1cc(/C=C2\SC(=O)NC2=O)ccc1OCc1ccc(Cl)cc1Cl
IC50 (MTT; 72 h): 64.1 µM

O=S(=O)(NN=Cc1cn(CCN2CCOCC2)c2ccccc12)c1ccc(F)cc1
IC50 (MTT; 48 h): 15 µM

COc1ccc(Br)cc1/C=C/C(=O)c1ccc(NC(C)=O)cc1
IC50 (MTT; 72 h): 1.8 µM

CN(N=O)c1ccc(C=Cc2ccnc3ccccc23)cc1
IC50 (MTT): 3.5 µM

CC(=O)Nc1nc(C)c(-c2csc(Nc3ccccc3)n2)s1
IC50 (MTT; 72 h): 11.1 µM

O=S(=O)(NN=Cc1cn(CCN2CCOCC2)c2ccccc12)c1ccc2ccccc2c1
IC50 (MTT; 48 h): 53.4 µM

CN(C)c1ccc(/C=C/c2ccnc3ccc4ccccc4c23)cc1
IC50 (MTT): 0.12 µM

CCc1ccc(N2NC(=O)/C(=C/c3ccc(-c4ccc(S(=O)(=O)Nc5nccs5)cc4)o3)C2=O)cc1
IC50 (MTT; 48 h): 44 µM
